# Test results reported in ChEMBL document CHEMBL4725234, “Structure-activity relationship analyses of fusidic acid derivatives highlight crucial role of the C-21 carboxylic acid moiety to its anti-mycobacterial activity” (Bioorg Med Chem, 2020).
# Tests used:
# [1] = system: CHO-K1; test: Cytotoxicity against CHOK1 cells assessed as reduction in cell viability; format: cell-based; conditions: Cricetulus griseus
# [2] = system: Mycobacterium tuberculosis; test: Antimycobacterial activity against Mycobacterium tuberculosis H37Rv; format: functional
# Method in brief: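 Drug-sensitive M. tuberculosis H37Rv grown in a glycerol-containing medium; MIC99 is the minimum concentration that inhibits growth of 99% of the bacterial population.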
SMILES,IC50 [1],MIC99 [2]
CCCS(=O)(=O)NNC(=O)/C(CCC=C(C)C)=C1\[C@@H](OC(C)=O)C[C@@]2(C)[C@H]1C[C@@H](O)[C@H]1[C@@]3(C)CC[C@@H](O)[C@@H](C)[C@@H]3CC[C@@]12C,79.7 µM,40 µM
CCCCC(=O)O[C@@H]1CC[C@@]2(C)[C@@H](CC[C@@]3(C)[C@H]2[C@H](O)C[C@H]2/C(=C(\CCC=C(C)C)C(=O)NN)[C@@H](OC(C)=O)C[C@@]23C)[C@@H]1C,,62.5 µM
CC(=O)O[C@H]1C[C@@]2(C)[C@@H](C[C@@H](O)[C@H]3[C@@]4(C)CC[C@@H](OC(=O)c5ccncc5)[C@@H](C)[C@@H]4CC[C@@]32C)/C1=C(\CCC=C(C)C)C(=O)O,,31.3 µM
CC(=O)O[C@H]1C[C@@]2(C)[C@@H](C[C@@H](O)[C@H]3[C@@]4(C)CC/C(=N\O)[C@@H](C)[C@@H]4CC[C@@]32C)/C1=C(\CCC=C(C)C)C(=O)O,164 µM,2.5 µM
CCc1noc(/C(CCC=C(C)C)=C2\[C@@H](OC(C)=O)C[C@@]3(C)[C@H]2C[C@@H](O)[C@H]2[C@@]4(C)CC[C@@H](O)[C@@H](C)[C@@H]4CC[C@@]23C)n1,71.7 µM,> 125 µM
CC(=O)O[C@H]1C[C@@]2(C)[C@@H](C[C@@H](O)[C@H]3[C@@]4(C)CC[C@@H](O)[C@@H](C)[C@@H]4CC[C@@]32C)/C1=C(\CCC=C(C)C)C(=O)NC#N,> 185 µM,40 µM
CCC(=O)O[C@@H]1CC[C@@]2(C)[C@@H](CC[C@@]3(C)[C@H]2[C@H](O)C[C@H]2/C(=C(\CCC=C(C)C)C(=O)NN)[C@@H](OC(C)=O)C[C@@]23C)[C@@H]1C,,15.6 µM
CCCCS(=O)(=O)NNC(=O)/C(CCC=C(C)C)=C1\[C@@H](OC(C)=O)C[C@@]2(C)[C@H]1C[C@@H](O)[C@H]1[C@@]3(C)CC[C@@H](O)[C@@H](C)[C@@H]3CC[C@@]12C,49.9 µM,> 125 µM
CC(=O)O[C@H]1C[C@@]2(C)[C@@H](C[C@@H](O)[C@H]3[C@@]4(C)CC[C@@H](O)[C@@H](C)[C@@H]4CC[C@@]32C)/C1=C(\CCC=C(C)C)C(=O)NCCO,,> 125 µM
CO[C@H]1/C=C/O[C@@]2(C)Oc3c(C)c(O)c4c(O)c(c(/C=N/N5CCN(C)CC5)c(O)c4c3C2=O)NC(=O)/C(C)=C\C=C\[C@H](C)[C@H](O)[C@@H](C)[C@@H](O)[C@@H](C)[C@H](OC(C)=O)[C@@H]1C [RIFAMPIN],,0.005 µM
CO[C@H]1C[C@@]2(C)[C@@H](C[C@@H](O)[C@H]3[C@@]4(C)CC[C@@H](O)[C@@H](C)[C@@H]4CC[C@@]32C)/C1=C(\CCC=C(C)C)C(=O)O,29 µM,18.7 µM
CC(=O)O[C@H]1C[C@@]2(C)[C@@H](C[C@@H](O)[C@H]3[C@@]4(C)CC[C@@H](O)[C@@H](C)[C@@H]4CC[C@@]32C)C1=O,,> 125 µM
CCC(=O)O[C@@H]1CC[C@@]2(C)[C@@H](CC[C@@]3(C)[C@H]2[C@H](O)C[C@H]2/C(=C(\CCC=C(C)C)C(=O)NNS(C)(=O)=O)[C@@H](OC(C)=O)C[C@@]23C)[C@@H]1C,,7.81 µM
CC(=O)O[C@H]1C[C@@]2(C)[C@@H](C[C@@H](O)[C@H]3[C@@]4(C)CC[C@@H](OC(=O)c5ccc(S(C)(=O)=O)cc5)[C@@H](C)[C@@H]4CC[C@@]32C)/C1=C(\CCC=C(C)C)C(=O)O,,31.3 µM
CC(=O)O[C@H]1C[C@@]2(C)[C@@H](C[C@@H](O)[C@H]3[C@@]4(C)CC[C@@H](O)[C@@H](C)[C@@H]4CC[C@@]32C)/C1=C(\CCC=C(C)C)c1nc(-c2ccc(F)cc2)no1,77.4 µM,> 125 µM
CC(=O)O[C@H]1C[C@@]2(C)[C@@H](C[C@@H](O)[C@H]3[C@@]4(C)CC[C@@H](O)[C@@H](C)[C@@H]4CC[C@@]32C)/C1=C(\CCC=C(C)C)C(=O)NS(=O)(=O)c1ccc(C#N)cc1,,125 µM
CC(=O)O[C@H]1C[C@@]2(C)[C@@H](C[C@@H](OC(C)=O)[C@H]3[C@@]4(C)CC[C@@H](OC(C)=O)[C@@H](C)[C@@H]4CC[C@@]32C)/C1=C(\CCC=C(C)C)C(=O)O,,52.5 µM
CC(=O)O[C@H]1C[C@@]2(C)[C@@H](CC(=O)[C@H]3[C@@]4(C)CCC(=O)[C@@H](C)[C@@H]4CC[C@@]32C)/C1=C(\CCC=C(C)C)C(=O)O,,11.9 µM
CC(=O)O[C@H]1C[C@@]2(C)[C@@H](C[C@@H](O)[C@H]3[C@@]4(C)CC[C@@H](O)[C@@H](C)[C@@H]4CC[C@@]32C)/C1=C(\CCC=C(C)C)C(=O)NNS(C)(=O)=O,92.2 µM,10 µM
CC(=O)O[C@H]1C[C@@]2(C)[C@@H](C[C@@H](O)[C@H]3[C@@]4(C)CC/C(=N\OCc5ccccc5)[C@@H](C)[C@@H]4CC[C@@]32C)/C1=C(\CCC=C(C)C)C(=O)O,,40 µM

SMILES,IC50 [1],MIC99 [2]
CCCCC(=O)O[C@@H]1CC[C@@]2(C)[C@@H](CC[C@@]3(C)[C@H]2[C@H](O)C[C@H]2/C(=C(\CCC=C(C)C)C(=O)NNS(C)(=O)=O)[C@@H](OC(C)=O)C[C@@]23C)[C@@H]1C,,62.5 µM
CC(=O)O[C@H]1C[C@@]2(C)[C@@H](C[C@@H](O)[C@H]3[C@@]4(C)CC[C@@H](O)[C@@H](C)[C@@H]4CC[C@@]32C)/C1=C(\CCC=O)C(=O)O,,40 µM
CC(=O)O[C@H]1C[C@@]2(C)[C@@H](C[C@@H](O)[C@H]3[C@@]4(C)CC[C@@H](O)[C@@H](C)[C@@H]4CC[C@@]32C)/C1=C(\CCC=C(C)C)C(=O)NNS(=O)(=O)c1ccc(C)cc1,48.2 µM,> 125 µM
CC(=O)O[C@H]1C[C@@]2(C)[C@@H](C[C@@H](O)[C@H]3[C@@]4(C)CC[C@@H](O)[C@@H](C)[C@@H]4CC[C@@]32C)/C1=C(\CCC=C(C)C)C(=O)NNC(=O)c1cccs1,78.8 µM,40 µM
CC(=O)O[C@H]1C[C@@]2(C)[C@@H](C[C@@H](O)[C@H]3[C@@]4(C)CCC(=O)[C@@H](C)[C@@H]4CC[C@@]32C)/C1=C(\CCC=C(C)C)C(=O)NNS(C)(=O)=O,,62.5 µM
CC(=O)O[C@H]1C[C@@]2(C)[C@@H](C[C@@H](O)[C@H]3[C@@]4(C)CC[C@@H](OC(=O)c5ccc(F)cc5)[C@@H](C)[C@@H]4CC[C@@]32C)/C1=C(\CCC=C(C)C)C(=O)O,,> 125 µM
CC(=O)O[C@H]1C[C@@]2(C)[C@@H](C[C@@H](O)[C@H]3[C@@]4(C)CC[C@@H](O)[C@@H](C)[C@@H]4CC[C@@]32C)/C1=C(\CCC=C(C)C)C(=O)Nc1nn[nH]n1,> 171 µM,40 µM
CO/N=C1\CC[C@@]2(C)[C@@H](CC[C@@]3(C)[C@H]2[C@H](O)C[C@H]2/C(=C(\CCC=C(C)C)C(=O)O)[C@@H](OC(C)=O)C[C@@]23C)[C@@H]1C,,20 µM
CC(=O)O[C@H]1C[C@@]2(C)[C@@H](C[C@@H](O)[C@H]3[C@@]4(C)CC[C@@H](O)[C@@H](C)[C@@H]4CC[C@@]32C)/C1=C(\CCC=C(C)C)C(=O)N/N=C/c1cccnc1,,20 µM
CC[C@H]1CN2CCc3cc(OC)c(OC)cc3[C@@H]2C[C@@H]1C[C@H]1NCCc2cc(OC)c(OC)cc21 [EMETINE],0.4 µM,
CC(=O)O[C@H]1C[C@@]2(C)[C@@H](C[C@@H](O)[C@H]3[C@@]4(C)CC[C@@H](O)[C@@H](C)[C@@H]4CC[C@@]32C)/C1=C(\CCC=C(C)C)C(=O)N/N=C/c1ccncc1,,20 µM
CC(=O)O[C@H]1C[C@@]2(C)[C@@H](C[C@@H](O)[C@H]3[C@@]4(C)CC[C@@H](OC(=O)c5ccc(C)cc5)[C@@H](C)[C@@H]4CC[C@@]32C)/C1=C(\CCC=C(C)C)C(=O)O,,31.3 µM
CC(=O)O[C@H]1C[C@@]2(C)[C@@H](C[C@@H](O)[C@H]3[C@@]4(C)CC[C@@H](O)[C@@H](C)[C@@H]4CC[C@@]32C)/C1=C(\CCC=C(C)C)C(=O)NCCN1CCOCC1,,> 125 µM
CCCCCCCCCC(=O)O[C@@H]1CC[C@@]2(C)[C@@H](CC[C@@]3(C)[C@H]2[C@H](O)C[C@H]2/C(=C(\CCC=C(C)C)C(=O)O)[C@@H](OC(C)=O)C[C@@]23C)[C@@H]1C,,> 125 µM
COc1ccc(S(=O)(=O)NC(=O)/C(CCC=C(C)C)=C2\[C@@H](OC(C)=O)C[C@@]3(C)[C@H]2C[C@@H](O)[C@H]2[C@@]4(C)CC[C@@H](O)[C@@H](C)[C@@H]4CC[C@@]23C)cc1,,31.3 µM
CC(=O)O[C@H]1C[C@@]2(C)[C@@H](C[C@@H](O)[C@H]3[C@@]4(C)CC[C@@H](OC(=O)c5ccc([N+](=O)[O-])cc5)[C@@H](C)[C@@H]4CC[C@@]32C)/C1=C(\CCC=C(C)C)C(=O)O,,> 125 µM
CC(=O)O[C@H]1C[C@@]2(C)[C@@H](C[C@@H](O)[C@H]3[C@@]4(C)CC[C@@H](O)[C@@H](C)[C@@H]4CC[C@@]32C)/C1=C(\CCC=C(C)C)C(=O)N1CC(O)C1,,40 µM
CC(=O)O[C@H]1C[C@@]2(C)[C@@H](C[C@@H](O)[C@H]3[C@@]4(C)CC[C@@H](OC(=O)c5ccc(Br)cc5)[C@@H](C)[C@@H]4CC[C@@]32C)/C1=C(\CCC=C(C)C)C(=O)O,,> 125 µM
CC(=O)O[C@H]1C[C@@]2(C)[C@@H](C[C@@H](O)[C@H]3[C@@]4(C)CC[C@@H](OC(=O)c5ccc(C(F)(F)F)cc5)[C@@H](C)[C@@H]4CC[C@@]32C)/C1=C(\CCC=C(C)C)C(=O)O,,> 125 µM
CC(=O)O[C@H]1C[C@@]2(C)[C@@H](C[C@@H](O)[C@H]3[C@@]4(C)CC[C@@H](O)[C@@H](C)[C@@H]4CC[C@@]32C)/C1=C(\CCC=C(C)C)C(=O)N1CCC(O)CC1,,40 µM
